Assay results as given in ChEMBL document CHEMBL1141224, “Parallel solution-phase and microwave-assisted synthesis of new S-DABO derivatives endowed with subnanomolar anti-HIV-1 activity” (J Med Chem, 2005).
Calls of active or inactive are those of the source. The rule behind the calls is not given here.

Assays:
[1] = test system: Human immunodeficiency virus type 1 reverse transcriptase (Human immunodeficiency virus 1), Q72547 [Y181I]; assay: Inhibition of Y181I mutant HIV1 reverse transcriptase by [3H]dTTP poly(rA)/oligo(dT) incorporation at 400 uM
Method in brief: (§1)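 RNA-dependent DNA polymerase assay of recombinant RT at 5–10 nM. Template: poly(rA)/oligo(dT) (0.3 μM 3'-OH ends) with 10 μM [3H]-dTTP. Run 10 min at 37 °C with increasing inhibitor. TCA-precipitated product was counted on GF/C filters. Highest concentration tested was 400 μM.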

MT4 [2] = assay: Cytotoxicity against MT4 cells by MTT method; assay type: functional; settings: Homo sapiens
Method in brief: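 Mock-infected MT-4 cells exposed to graded drug concentrations. Viability assessed by MTT colorimetric method at day 5. CC50 is the concentration causing 50% death of noninfected cells. Mean of at least two experiments.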

[3] = target: Human immunodeficiency virus type 1 reverse transcriptase (Human immunodeficiency virus 1) (UniProt Q72547)
[4] = test system: Human immunodeficiency virus 1; assay: Antiviral activity against wild type HIV1 NL4-3 infected MT4 cells by MTT method; assay type: functional, organism-based; settings: Human immunodeficiency virus 1, NL4-3, MT4
Method in brief: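 MT-4 lymphoid cells infected with HIV-1 NL4-3 in the presence of graded drug concentrations. Viable cells counted by MTT colorimetric assay at day 5 post-infection. EC50 is the concentration protecting 50% of cells from HIV-induced death. Mean of at least two experiments.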

[5] = test system: Human immunodeficiency virus 1; assay: Antiviral activity against HIV1 Y188L mutant strain infected MT4 cells by MTT method; assay type: functional, organism-based; settings: Human immunodeficiency virus 1, Y188L, MT4
[6] = test system: Human immunodeficiency virus 1; assay: Antiviral activity against HIV1 K103N mutant strain infected MT4 cells by MTT method at 62 uM; assay type: functional; settings: Human immunodeficiency virus 1, K103N
Method in brief: (§2)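 MT-4 cells infected with the mutant HIV-1 strain and treated with compound. Viable cells were measured by MTT colorimetric assay on day 5 post-infection. The value is the percent inhibition of HIV-induced cell death at the stated micromolar concentration. Values are the mean of at least two experiments.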

[7] = test system: Human immunodeficiency virus 1; assay: Antiviral activity against HIV1 IRLL98 mutant strain infected MT4 cells by MTT method; assay type: functional, organism-based; settings: Human immunodeficiency virus 1, IRLL98, MT4
Method in brief: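 MT-4 cells infected with the HIV-1 mutant strain, or mock-infected for cytotoxicity, in the presence of a range of drug concentrations. Viable cells were counted by MTT colorimetric assay on day 5 post-infection. EC50 is the concentration that blocks 50% of HIV-induced cell death. Values are the mean of at least two experiments. IRLL98 carries RT mutations K101Q, Y181C and G190A, plus NRTI mutations.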

[8] = test system: Human immunodeficiency virus type 1 reverse transcriptase (Human immunodeficiency virus 1), Q72547 [K103N]; assay: Inhibition of K103N mutant HIV1 reverse transcriptase by [3H]dTTP poly(rA)/oligo(dT) incorporation at 400 uM; method in brief: as §1
[9] = test system: Human immunodeficiency virus 1; assay: Antiviral activity against HIV1 K103N mutant strain infected MT4 cells by MTT method; assay type: functional, organism-based; settings: Human immunodeficiency virus 1, K103N
[10] = test system: Human immunodeficiency virus 1; assay: Antiviral activity against HIV1 IRLL98 mutant strain infected MT4 cells by MTT method at 11 uM; assay type: functional; settings: Human immunodeficiency virus 1, IRLL98, MT4; method in brief: as §2
[11] = test system: Human immunodeficiency virus type 1 reverse transcriptase (Human immunodeficiency virus 1), Q72547 [K103N]
[12] = test system: Human immunodeficiency virus type 1 reverse transcriptase (Human immunodeficiency virus 1), Q72547 [Y181I]
MT4 [13] = assay: Cytotoxicity against MT4 cells by MTT method at 11 uM; assay type: functional, Homo sapiens
[14] = target: Human immunodeficiency virus type 1 reverse transcriptase (Human immunodeficiency virus 1) (UniProt Q72547); assay: Inhibition of wild type HIV1 reverse transcriptase by [3H]dTTP poly(rA)/oligo(dT) incorporation at 400 uM; method in brief: as §1
[15] = test system: Human immunodeficiency virus 1; assay: Antiviral activity against wild type HIV1 NL4-3 infected MT4 cells by MTT method at 2.3 uM; assay type: functional; settings: Human immunodeficiency virus 1, NL4-3, MT4
Method in brief: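 MT-4 cells infected with HIV-1 NL4-3 and exposed to drug. Viable cells measured by MTT assay at day 5 post-infection. Result given as percent inhibition of HIV-induced cell death at the stated micromolar concentration. Mean of at least two experiments.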

SMILES	ID50 [1]	CC50 (MT4 [2]) [µM]	ID50 [3] [µM]	EC50 [4] [µM]	EC50 [5] [µM]	inhibition at 62 µM [6] [%]	EC50 [7] [µM]	ID50 [8]	EC50 [9] [µM]	inhibition at 11 µM [10] [%]	ID50 [11] [µM]	ID50 [12] [µM]	Activity (MT4 [13]) [%]	ID50 [14]	inhibition at 2.3 µM [15] [%]
Cc1c(O)nc(SCc2ccc(C(C)C)cc2)nc1Cc1c(F)cccc1F	inactive	> 62	3	0.58	> 62	33	16	inactive							
CCCCOc1ccc(CSc2nc(O)c(C)c(Cc3c(Cl)cccc3Cl)n2)cc1	inactive	3.1	2.8	> 3.1	> 3.1			inactive	> 3.1	34					
COc1ccc(CCSc2nc(Cc3c(Cl)cccc3Cl)c(C)c(=O)[nH]2)cc1		> 57	0.026	< 0.00014	6.9		0.00022		0.87		3.2	1.5			
Cc1c(O)nc(SCc2ccc(C(C)C)cc2)nc1Cc1c(Cl)cccc1Cl	inactive				> 58		> 57	inactive	> 58				45	inactive	35
